Assay results published in ChEMBL document CHEMBL1122230, “Quantitative aspects of the receptor binding of cytokinin agonists and antagonists” (J Med Chem, 1983).

Test system: Nicotiana tabacum
Test: Inhibition of 50% growth of tobacco callus derived from Nicotiana tabacum var on medium with 0.05 uM kinetin but without anti-cytokinin; NR=not reached to the maximum growth within the concentration range tested
Format: functional, organism-based
Outline: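 Basal medium with 0.05 μM kinetin plus the test compound at a series of concentrations, pH 5.6 (1 N NaOH), autoclaved at 1.0 kg/cm² for 15 min. Three tobacco callus pieces of ca. 10 mg fresh weight were used per culture. I50 is the concentration giving 50% of the callus growth seen on kinetin medium without anticytokinin.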

Row | Compound | Log 1/I50
1 | Cc1nc(NCCO)c2cc[nH]c2n1 | Not reached

Test system: Nicotiana tabacum
Test: Concentration at which 50% of maximum response of callus yield derived from Nicotiana tabacum var is obtained
Format: functional
Outline: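 Three Nicotiana tabacum callus pieces of ca. 10 mg fresh weight were placed per culture. E50 is the concentration giving 50% of maximal callus yield.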

Row | Compound | Log 1/E50
2 | Cc1cccc(Nc2[nH]c(C)nc3nccc2-3)c1 | -1.12
3 | Cc1nc(NCc2ccccc2)c2cc[nH]c2n1 [ROLODINE] | -0.72
4 | CCCCCNc1[nH]c(C)nc2nccc1-2 | -0.72
5 | Cc1nc(Nc2cccc(Br)c2)c2cc[nH]c2n1 | -0.8
6 | CCOCCNc1[nH]c(C)nc2nccc1-2 | -1.37
7 | Cc1nc(Nc2cccc(I)c2)c2cc[nH]c2n1 | -0.73
8 | Cc1nc(NCCc2ccccc2)c2cc[nH]c2n1 | -1.37
9 | Cc1nc(Nc2cccc(Cl)c2)c2cc[nH]c2n1 | -0.66
10 | CC(C)=CCNc1[nH]c(C)nc2nccc1-2 | 0.08
11 | CCCCC(CC)CNc1[nH]c(C)nc2nccc1-2 (stereo unspecified) | -0.84
